Several values for one entry are separate records, joined by “and”; a condition that tells them apart may be missing. Equal values may be shown once.
System: Fibroblast
Assay: Multiplex assay against human fibroblast
Type: toxicity, cell-based
Outline: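 Four dyes were applied at seeding to live cells: Hoechst33342, BioTracker Green Microtubule Cytoskeleton Dye, MitoTracker Red and Annexin V Alexa Fluor 680. Imaging after compound addition used a CQ1 microscope at 37°C and 5% CO2. CellPathfinder machine-learning gating then sorted cells into Hoechst high-intensity objects or normal cells, normal cells into healthy, pyknosed or fragmented nuclei, and pyknosed cells into mitotic or apoptotic, with tubulin, mitochondrial-mass and membrane-permeability phenotypes given as per cents of healthy-nucleus cells.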

[1] = 12 h, 1 µM, compound concentration 1 uM
[2] = 12 h, 10 µM, compound concentration 10 uM
[3] = 24 h, 1 µM, compound concentration 1 uM
[4] = 24 h, 10 µM, compound concentration 10 uM
[5] = 48 h, 1 µM, compound concentration 1 uM
[6] = 48 h, 10 µM, compound concentration 10 uM

Question: What does the source list for Cl.Cl.N#Cc1ccc(O[C@@H]2c3ccccc3C[C@H]2N2CCC[C@@H](N)C2)c(Cl)c1?
Answer: Population Apoptotic (%) [1]: 13.21% and 14.29%; Population Fragmented Nuclei (%) [1]: 8.33% and 10.47%; Population Healthy Nuclei (%) [1]: 57.69% and 74.87%; Population Hoechst High Intensity Objects (%) [1]: 0%; Population Membrane Permeable-Phenotype (%) [1]: 6.67% and 4.9%; Population Mitochondria Different-Phenotype (%) [1]: 20% and 19.58%; Population Mitotic Cells (%) [1]: 86.79% and 85.71%; Population Normal (%) [1]: 100%; Population Pyknosed Nuclei (%) [1]: 33.97% and 14.66%; Population Tubulin-Different-Phenotype (%) [1]: 35.56% and 58.04%; Total Cell Count [1]: 156 and 191; Population Apoptotic (%) [2]: 14.81% and 27.63%; Population Fragmented Nuclei (%) [2]: 18.93% and 7.94%; Population Healthy Nuclei (%) [2]: 49.11% and 64.62%; Population Hoechst High Intensity Objects (%) [2]: 0%; Population Membrane Permeable-Phenotype (%) [2]: 3.61% and 6.15%; Population Mitochondria Different-Phenotype (%) [2]: 62.65% and 43.58%; Population Mitotic Cells (%) [2]: 85.19% and 72.37%; Population Normal (%) [2]: 100%; Population Pyknosed Nuclei (%) [2]: 31.95% and 27.44%; Population Tubulin-Different-Phenotype (%) [2]: 78.31% and 88.83%; Total Cell Count [2]: 169 and 277; Population Fragmented Nuclei (%) [3]: 6.79% and 14.63%; Population Healthy Nuclei (%) [3]: 62.35% and 76.59%; Population Hoechst High Intensity Objects (%) [3]: 0%; Population Membrane Permeable-Phenotype (%) [3]: 4.95% and 3.18%; Population Mitochondria Different-Phenotype (%) [3]: 18.81% and 13.38%; Population Mitotic Cells (%) [3]: 98% and 77.78%; Population Normal (%) [3]: 100%; Population Tubulin-Different-Phenotype (%) [3]: 36.63% and 57.32%; Total Cell Count [3]: 162 and 205; Population Apoptotic (%) [4]: 29.27% and 37.5%; Population Fragmented Nuclei (%) [4]: 11.58% and 4.05%; Population Healthy Nuclei (%) [4]: 66.84% and 78.5%; Population Hoechst High Intensity Objects (%) [4]: 0%; Population Membrane Permeable-Phenotype (%) [4]: 2.36% and 3.17%; Population Mitochondria Different-Phenotype (%) [4]: 70.08% and 55.16%; Population Mitotic Cells (%) [4]: 70.73% and 62.5%; Population Normal (%) [4]: 100%; Population Pyknosed Nuclei (%) [4]: 21.58% and 17.45%; Population Tubulin-Different-Phenotype (%) [4]: 85.83% and 88.1%; Total Cell Count [4]: 190 and 321; Population Apoptotic (%) [5]: 20% and 38.89%; Population Fragmented Nuclei (%) [5]: 13.79% and 11.43%; Population Healthy Nuclei (%) [5]: 78.82% and 80%; Population Hoechst High Intensity Objects (%) [5]: 0%; Population Membrane Permeable-Phenotype (%) [5]: 1.88% and 1.79%; Population Mitochondria Different-Phenotype (%) [5]: 16.88% and 10.12%; Population Mitotic Cells (%) [5]: 80% and 61.11%; Population Normal (%) [5]: 100%; Population Pyknosed Nuclei (%) [5]: 7.39% and 8.57%; Population Tubulin-Different-Phenotype (%) [5]: 32.5% and 59.52%; Total Cell Count [5]: 203 and 210; Population Apoptotic (%) [6]: 37.5% and 50%; Population Healthy Nuclei (%) [6]: 75.86% and 86.13%; Population Hoechst High Intensity Objects (%) [6]: 0%; Population Membrane Permeable-Phenotype (%) [6]: 0.57% and 3.37%; Population Mitochondria Different-Phenotype (%) [6]: 42.61% and 26.22%; Population Mitotic Cells (%) [6]: 62.5% and 50%; Population Normal (%) [6]: 100%; Population Pyknosed Nuclei (%) [6]: 3.45% and 7.1%; Population Tubulin-Different-Phenotype (%) [6]: 79.55% and 86.89%; Total Cell Count [6]: 232 and 310

Question: With O=C1NCc2ccc3c(-c4cccc(Cl)c4)c[nH]c3c21 as the compound, how does the “Population Apoptotic (%)” value [1] read?
Answer: 13.51% and 26.32%

Question: And the “Population Fragmented Nuclei (%)” value [1]?
Answer: 16.45% and 5.58%

Question: And the “Population Healthy Nuclei (%)” value [1]?
Answer: 59.21% and 76.74%

Question: What about the “Population Hoechst High Intensity Objects (%)” value [1] of the same compound?
Answer: 0%

Question: And the “Population Membrane Permeable-Phenotype (%)” value [1]?
Answer: 4.44% and 3.64%

Question: And the “Population Mitochondria Different-Phenotype (%)” value [1]?
Answer: 8.89% and 8.48%

Question: And the “Population Mitotic Cells (%)” value [1]?
Answer: 86.49% and 73.68%

Question: And the “Population Normal (%)” value [1]?
Answer: 100%

Question: What about the “Population Pyknosed Nuclei (%)” value [1] of the same compound?
Answer: 24.34% and 17.67%

Question: And the “Population Tubulin-Different-Phenotype (%)” value [1]?
Answer: 10% and 13.33%

Question: And the “Total Cell Count” value [1]?
Answer: 152 and 215

Question: What about the “Population Apoptotic (%)” value [2] of the same compound?
Answer: 23.21% and 34.92%

Question: And the “Population Fragmented Nuclei (%)” value [2]?
Answer: 9.88% and 1.93%

Question: What about the “Population Healthy Nuclei (%)” value [2] of the same compound?
Answer: 57.56% and 67.63%

Question: And the “Population Hoechst High Intensity Objects (%)” value [2]?
Answer: 0%

Question: What about the “Population Membrane Permeable-Phenotype (%)” value [2] of the same compound?
Answer: 3.03% and 5%

Question: And the “Population Mitochondria Different-Phenotype (%)” value [2]?
Answer: 15.15% and 17.86%

Question: What about the “Population Mitotic Cells (%)” value [2] of the same compound?
Answer: 76.79% and 65.08%

Question: What about the “Population Normal (%)” value [2] of the same compound?
Answer: 100%

Question: What about the “Population Pyknosed Nuclei (%)” value [2] of the same compound?
Answer: 32.56% and 30.43%

Question: And the “Population Tubulin-Different-Phenotype (%)” value [2]?
Answer: 8.08% and 17.14%

Question: And the “Total Cell Count” value [2]?
Answer: 172 and 207

Question: What about the “Population Apoptotic (%)” value [3] of the same compound?
Answer: 18.75% and 20.59%

Question: What about the “Population Fragmented Nuclei (%)” value [3] of the same compound?
Answer: 13.25% and 6.58%

Question: What about the “Population Healthy Nuclei (%)” value [3] of the same compound?
Answer: 65.56% and 79.42%

Question: What about the “Population Hoechst High Intensity Objects (%)” value [3] of the same compound?
Answer: 0%

Question: What about the “Population Membrane Permeable-Phenotype (%)” value [3] of the same compound?
Answer: 7.07% and 4.66%

Question: What about the “Population Mitochondria Different-Phenotype (%)” value [3] of the same compound?
Answer: 10.1% and 5.18%

Question: What about the “Population Mitotic Cells (%)” value [3] of the same compound?
Answer: 81.25% and 79.41%

Question: And the “Population Normal (%)” value [3]?
Answer: 100%

Question: And the “Population Pyknosed Nuclei (%)” value [3]?
Answer: 21.19% and 13.99%

Question: And the “Population Tubulin-Different-Phenotype (%)” value [3]?
Answer: 13.13% and 9.84%

Question: What about the “Total Cell Count” value [3] of the same compound?
Answer: 151 and 243

Question: What about the “Population Apoptotic (%)” value [4] of the same compound?
Answer: 30.77% and 40.54%

Question: And the “Population Fragmented Nuclei (%)” value [4]?
Answer: 11.59% and 4.85%

Question: And the “Population Healthy Nuclei (%)” value [4]?
Answer: 64.63% and 77.18%

Question: And the “Population Hoechst High Intensity Objects (%)” value [4]?
Answer: 0%

Question: And the “Population Membrane Permeable-Phenotype (%)” value [4]?
Answer: 3.77%

Question: And the “Population Mitochondria Different-Phenotype (%)” value [4]?
Answer: 12.26% and 8.81%

Question: What about the “Population Mitotic Cells (%)” value [4] of the same compound?
Answer: 69.23% and 59.46%

Question: What about the “Population Normal (%)” value [4] of the same compound?
Answer: 100%

Question: What about the “Population Pyknosed Nuclei (%)” value [4] of the same compound?
Answer: 23.78% and 17.96%

Question: What about the “Population Tubulin-Different-Phenotype (%)” value [4] of the same compound?
Answer: 9.43% and 8.81%

Question: What about the “Total Cell Count” value [4] of the same compound?
Answer: 164 and 206

Question: What about the “Population Apoptotic (%)” value [5] of the same compound?
Answer: 20.83% and 38.89%

Question: What about the “Population Fragmented Nuclei (%)” value [5] of the same compound?
Answer: 10.71% and 5.78%

Question: And the “Population Healthy Nuclei (%)” value [5]?
Answer: 75% and 86.22%

Question: What about the “Population Hoechst High Intensity Objects (%)” value [5] of the same compound?
Answer: 0%

Question: What about the “Population Membrane Permeable-Phenotype (%)” value [5] of the same compound?
Answer: 4.76% and 5.67%

Question: What about the “Population Mitotic Cells (%)” value [5] of the same compound?
Answer: 79.17% and 61.11%

Question: And the “Population Normal (%)” value [5]?
Answer: 100%

Question: What about the “Population Pyknosed Nuclei (%)” value [5] of the same compound?
Answer: 14.29% and 8%

Question: What about the “Population Tubulin-Different-Phenotype (%)” value [5] of the same compound?
Answer: 7.94% and 9.28%

Question: What about the “Total Cell Count” value [5] of the same compound?
Answer: 168 and 225

Question: And the “Population Apoptotic (%)” value [6]?
Answer: 20% and 60%

Question: And the “Population Fragmented Nuclei (%)” value [6]?
Answer: 11.49% and 4.95%

Question: What about the “Population Healthy Nuclei (%)” value [6] of the same compound?
Answer: 77.01% and 82.67%

Question: And the “Population Hoechst High Intensity Objects (%)” value [6]?
Answer: 0%

Question: And the “Population Membrane Permeable-Phenotype (%)” value [6]?
Answer: 2.24% and 5.99%

Question: What about the “Population Mitochondria Different-Phenotype (%)” value [6] of the same compound?
Answer: 10.45% and 5.99%

Question: And the “Population Mitotic Cells (%)” value [6]?
Answer: 80% and 40%

Question: And the “Population Normal (%)” value [6]?
Answer: 100%

Question: And the “Population Pyknosed Nuclei (%)” value [6]?
Answer: 11.49% and 12.38%

Question: What about the “Population Tubulin-Different-Phenotype (%)” value [6] of the same compound?
Answer: 5.97% and 10.18%

Question: And the “Total Cell Count” value [6]?
Answer: 174 and 202
